From ChEMBL document CHEMBL4308921, “Structure-Activity Relationships of Central Nervous System Penetration by Fatty Acid Amide Hydrolase (FAAH)-Targeted Thyromimetic Prodrugs” (ACS Med Chem Lett, 2019) come the findings set out here.

The structures appear in SMILES notation. The source made the active and inactive calls. The calls are words filed in the database; no cut-off is given here.

Data set [1] can be described thus: Prodrug activation in C57BL/6 mouse brain assessed as FAAH-mediated sobetirome formation at 3.05 umol/kg, ip after 1 hr by LC-MS/MS analysis. The data set is classed as organism-based. The note with it: in vivo.
Data set [2] can be described thus: Prodrug activation in C57BL/6 mouse serum assessed as FAAH-mediated sobetirome formation at 3.05 umol/kg, ip after 1 hr by LC-MS/MS analysis. The data set is classed as organism-based. The note with it: in vivo.
Data set [3] has as its target T1, Fatty-acid amide hydrolase 1 (Homo sapiens, UniProt O00519).
T1 sequence (O00519 whole entry): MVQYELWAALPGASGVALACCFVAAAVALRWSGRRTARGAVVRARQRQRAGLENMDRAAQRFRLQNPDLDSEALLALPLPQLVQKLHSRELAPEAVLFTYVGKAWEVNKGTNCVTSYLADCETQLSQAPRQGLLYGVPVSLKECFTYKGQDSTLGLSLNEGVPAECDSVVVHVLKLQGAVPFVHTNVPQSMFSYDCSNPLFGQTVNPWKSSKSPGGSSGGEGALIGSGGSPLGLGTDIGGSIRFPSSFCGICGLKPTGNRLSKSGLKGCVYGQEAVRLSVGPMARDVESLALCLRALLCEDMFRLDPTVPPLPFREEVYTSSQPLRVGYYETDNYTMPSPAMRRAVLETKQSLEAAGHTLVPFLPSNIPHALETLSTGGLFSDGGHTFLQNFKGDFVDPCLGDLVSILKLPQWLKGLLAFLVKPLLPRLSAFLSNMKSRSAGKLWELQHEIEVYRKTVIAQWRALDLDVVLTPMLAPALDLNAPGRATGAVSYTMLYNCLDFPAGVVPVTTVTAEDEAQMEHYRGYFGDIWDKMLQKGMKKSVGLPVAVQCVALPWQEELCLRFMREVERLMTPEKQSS
Put plainly: Prodrug activation in COS7 cells overexpressing human FAAH assessed as FAAH-mediated sobetirome formation by measuring compound hydrolysis rate at 100 uM by LC-MS/MS analysis. Type of data set: cell-based. Summed up:
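Hydrolysis kinetics were measured in homogenate of COS-7 cells overexpressing human FAAH, with prodrug substrate at 100 µM. Rate is given as nmol mg-1 min-1, mean ± SEM, n = 3.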

A short description of data set [4]: Oral bioavailability in C57BL/6 mouse at 9.15 umol/kg administered via gavage by LC-MS/MS analysis. The data set is classed as ADME, organism-based. The note with it: in vivo.
Data set [5] is described as follows: Terminal half life in C57BL/6 mouse at 9.15 umol/kg, iv by LC-MS/MS analysis. The data set is classed as ADME, organism-based. The note with it: in vivo, read-out: beta t1/2 (converted).
The nature of data set [6]: Clearance in C57BL/6 mouse at 9.15 umol/kg, iv by LC-MS/MS analysis. Type of data set: ADME, organism-based. The note with it: in vivo.
Data set [7] in a line: AUC (0 to 24 hrs) in C57BL/6 mouse brain assessed as sobetirome level at 9.15 umol/kg, iv by LC-MS/MS analysis. Type of data set: ADME, organism-based. Details: dose 9.15 umol/kg, time < 24 hr, route intravenous. The note with it: in vivo.
The nature of data set [8]: Brain to serum permeability coefficient, Kp of the compound in C57BL/6 mouse assessed as sobetirome level at 9.15 umol/kg, iv measured up to 24 hrs by LC-MS/MS analysis. Type of data set: ADME, organism-based.
Data set [9] is described as follows: AUC (0 to 24 hrs) in C57BL/6 mouse brain assessed as sobetirome level at 9.15 umol/kg, po via gavage by LC-MS/MS analysis. Details: dose 9.15 umol/kg, time < 24 hr, route oral. The note with it: in vivo. The data set is classed as ADME, organism-based.
Data set [10] can be described thus: Brain to serum permeability coefficient, Kp of the compound in C57BL/6 mouse assessed as sobetirome level at 9.15 umol/kg, po via gavage measured up to 24 hrs by LC-MS/MS analysis. Type of data set: ADME, organism-based.
A short description of data set [11]: Tmax in C57BL/6 mouse brain assessed as sobetirome level at 9.15 umol/kg, iv by LC-MS/MS analysis. Type of data set: ADME, organism-based. The note with it: in vivo.
A short description of data set [12]: Tmax in C57BL/6 mouse serum assessed as sobetirome level at 9.15 umol/kg, iv by LC-MS/MS analysis. Type of data set: ADME, organism-based. The note with it: in vivo.
Data set [13] addresses T2, Thyroid hormone receptor alpha (Homo sapiens) (UniProt P10827).
T2 sequence (whole entry): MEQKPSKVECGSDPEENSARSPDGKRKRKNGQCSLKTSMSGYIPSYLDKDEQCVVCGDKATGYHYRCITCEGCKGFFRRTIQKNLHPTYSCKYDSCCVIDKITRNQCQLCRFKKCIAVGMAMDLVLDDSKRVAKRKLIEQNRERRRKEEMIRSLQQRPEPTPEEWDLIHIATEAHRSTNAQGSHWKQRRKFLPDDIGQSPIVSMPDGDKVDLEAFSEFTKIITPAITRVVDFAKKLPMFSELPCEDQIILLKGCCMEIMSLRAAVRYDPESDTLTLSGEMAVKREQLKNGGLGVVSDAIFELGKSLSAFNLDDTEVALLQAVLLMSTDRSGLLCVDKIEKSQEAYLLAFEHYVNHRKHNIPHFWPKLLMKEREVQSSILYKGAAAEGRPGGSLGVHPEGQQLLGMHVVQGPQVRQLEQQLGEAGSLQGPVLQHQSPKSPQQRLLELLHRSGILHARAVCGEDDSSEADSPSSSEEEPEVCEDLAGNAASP
Kind of data set: Agonist activity at human TRalpha treated at 1 hr post FAAH inhibitor PF-3845 treatment and measured after 24 hrs by cell based luciferase reporter gene assay. Summed up: (§1)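 A plate-based luciferase reporter assay measured TRα or TRβ activation as dose-response curves, run in the presence of the FAAH inhibitor PF-3845. Data are mean ± SEM, n = 3.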

Data set [14] concerns the target T3, Thyroid hormone receptor beta (Homo sapiens) (UniProt P10828).
T3 sequence (whole entry): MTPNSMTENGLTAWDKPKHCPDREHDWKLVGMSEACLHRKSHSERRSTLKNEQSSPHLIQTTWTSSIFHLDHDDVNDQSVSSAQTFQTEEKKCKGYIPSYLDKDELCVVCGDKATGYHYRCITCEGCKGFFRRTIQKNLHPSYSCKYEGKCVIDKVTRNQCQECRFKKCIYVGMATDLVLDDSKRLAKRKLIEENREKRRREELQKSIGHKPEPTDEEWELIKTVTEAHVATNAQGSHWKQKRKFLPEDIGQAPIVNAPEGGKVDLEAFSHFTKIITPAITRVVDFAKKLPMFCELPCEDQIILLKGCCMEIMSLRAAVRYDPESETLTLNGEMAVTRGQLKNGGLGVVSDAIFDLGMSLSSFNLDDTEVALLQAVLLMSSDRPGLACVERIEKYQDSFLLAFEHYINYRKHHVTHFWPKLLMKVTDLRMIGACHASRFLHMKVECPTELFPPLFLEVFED
Kind of data set: Agonist activity at human TRbeta treated at 1 hr post FAAH inhibitor PF-3845 treatment and measured after 24 hrs by cell based luciferase reporter gene assay. Put shortly:
as §1

Data set [15] is described as follows: Brain to serum permeability coefficient, Kp of the compound in C57BL/6 mouse assessed as sobetirome level at 3.05 umol/kg, ip after 1 hr by LC-MS/MS analysis. The data set is classed as ADME, organism-based.

Consider `CNC(=O)COc1cc(C)c(Cc2ccc(O)c(C(C)C)c2)c(C)c1`, for which the values for the Drug uptake in [1] and in [2] were 53.1 ng/g and 17.2 ng/g, respectively. In data set [3], the Drug metabolism amounted to 3.2 nmol/mg/min. The compound also came in with a bioavailability in [4] of 19.5%. For the same compound, in data set [5], the half-life is 8.8 h. Further, the clearance in [6] was found to be 5.5 L/h/kg. For the same compound, the AUC turned out to be 694 ng·h/g in data set [7] and 378 ng·h/g in data set [9]. Moreover, the concentration ratio (Kp) was 0.82 in data set [8], 0.44 in data set [10] and 3.17 in data set [15]. For the same compound, the Tmax in data set [11] and in data set [12] was 0.5 h in each case. Also, the result in data set [13] and in [14] was Active.
